We go through seven compounds from ChEMBL document CHEMBL5113552, “(-)-Epigallocatechin Gallate is a Noncompetitive Inhibitor of NAD Kinase” (ACS Med Chem Lett, 2022).

Activity calls are given as the source filed them. The calls are words filed in the database; no cut-off is given here. Bounds are passed on as bounds.

For assay [1], the system named is CCRF-CEM. The assay is described as follows: Cytotoxicity against human CCRF-CEM cells assessed as inhibition of cell growth. Format: functional, cell-based.
For assay [2], the system named is MOLT-4. The assay is described as follows: Cytotoxicity against human MOLT-4 cells assessed as inhibition of cell growth. The format is functional, cell-based.
Assay [3] is described as follows: Cytotoxicity against human C85 cells assessed as inhibition of cell growth. The settings on record: CCCL-1. The format is functional, cell-based.
The subject of assay [4] is RL. The assay is described as follows: Cytotoxicity against human RL cells assessed as inhibition of cell growth. The format is functional, cell-based.
In assay [5] the target is T1, NAD kinase (Homo sapiens, UniProt O95544).
T1 sequence (O95544 whole entry): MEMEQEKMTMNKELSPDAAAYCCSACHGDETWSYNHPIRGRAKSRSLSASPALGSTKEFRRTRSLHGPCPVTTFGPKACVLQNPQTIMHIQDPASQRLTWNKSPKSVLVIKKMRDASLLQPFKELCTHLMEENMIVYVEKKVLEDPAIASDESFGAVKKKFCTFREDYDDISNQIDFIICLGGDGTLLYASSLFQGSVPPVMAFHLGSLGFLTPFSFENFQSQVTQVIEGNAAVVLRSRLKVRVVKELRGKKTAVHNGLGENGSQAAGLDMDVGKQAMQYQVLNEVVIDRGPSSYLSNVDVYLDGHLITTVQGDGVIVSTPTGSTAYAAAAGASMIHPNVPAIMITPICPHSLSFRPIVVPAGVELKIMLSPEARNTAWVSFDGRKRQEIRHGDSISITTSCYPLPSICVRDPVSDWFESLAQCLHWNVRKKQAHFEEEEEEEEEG
Nature of the assay: Inhibition of human NADK by HPLC analysis.

In assay [6] the target is T1, NAD kinase. The assay is described as follows: Inhibition of NADK (unknown origin) by HPLC analysis.
The target of assay [7] is T2, NAD kinase (Homo sapiens) (UniProt O95544).
T2 sequence (whole entry): T1 sequence (O95544 whole entry)
The assay is described as follows: Binding affinity to human NADK (345 to 365 residues) assessed as decrease in deuterium incorporation at 80 uM measured after 30 mins by HDX-MS analysis. The arrangement: scale not given: the % may be the effect or the level left.

Assay [8] addresses T1, NAD kinase. The assay is described as follows: Inhibition of NADK delta 95 kinase domain (unknown origin) at 80 uM measured after 30 mins by […].
The subject of assay [9] is PC-9. The assay is described as follows: Cytotoxicity against human PC-9 cells harboring wild type KRAS assessed as inhibition of cell growth at 60 uM measured on day 4. The format is functional, cell-based. Summed up: (§1)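 Lung cancer cell lines (PC-9 KRAS WT, A549 KRAS G12S, H358 and H23 KRAS G12C) exposed to a range of concentrations. Growth curves were built by following cell number over days (day 4 is cited) against a DMSO control. n = 3 replicates; significance was judged at P < 0.05, 0.01 and 0.001.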

Assay [10] has as its system A549. Nature of the assay: Cytotoxicity against human A549 cells harboring KRAS […] mutant assessed as inhibition of cell growth at 30 uM. The format is functional, cell-based.
Assay [11] deals with T2, NAD kinase (Homo sapiens). The assay is described as follows: Binding affinity to human NADK (410 to 418 residues) assessed as decrease in deuterium incorporation at 80 uM measured after 30 mins by HDX-MS analysis. Details: scale not given: the % may be the effect or the level left.
Assay [12] deals with A549. Nature of the assay: Cytotoxicity against human A549 cells harboring KRAS G12S mutant assessed as inhibition of cell growth at 50 uM.
For assay [13], the target named is T1, NAD kinase. The assay is described as follows: Non-competitive inhibition of N-terminal full length NADK (unknown origin) expressed in Escherichia coli BL21(DE3) cells by enzymatic activity assay.
In assay [14] the target is T1, NAD kinase. Nature of the assay: Binding affinity to N-terminal full length NADK (unknown origin) expressed in Escherichia coli BL21(DE3) cells assessed as dissociation constant by surface plasmon resonance assay. In general terms: SPR reads the build-up and loss of mass on a sensor chip optically.
Assay [15] relates to NCI-H23. Nature of the assay: Cytotoxicity against human H23 cells harboring KRAS G12C mutant assessed as inhibition of cell growth at 30 uM. Format: functional. In outline:
as §1

Assay [16] has as its system NCI-H358. The assay is described as follows: Cytotoxicity against human H358 cells harboring KRAS G12C mutant assessed as inhibition of cell growth at 30 uM. Format: functional. Summed up: as §1
Assay [17] deals with T2, NAD kinase (Homo sapiens). The assay is described as follows: Binding affinity to human NADK (155 to 164 residues) assessed as decrease in deuterium incorporation at 80 uM measured after 30 mins by HDX-MS analysis. The arrangement: scale not given: the % may be the effect or the level left.

Turning to `NC(=S)c1cccnc1`, the IC50 in [1], in [2], in [3] and in [4] was 10 µM in each case.
As for `Nc1ncnc2c1ncn2[C@@H]1O[C@H](CSSC[C@H]2O[C@@H](n3c(Br)nc4c(N)ncnc43)[C@H](O)[C@@H]2O)[C@@H](O)[C@H]1O`, the inhibition constant Ki (in general, a dissociation constant, usually derived from enzyme kinetics or from competition with a known ligand) in [5] was determined as 6 µM.
In the case of `Nc1ncnc2c1ncn2[C@@H]1O[C@H](CSSC[C@H]2O[C@@H](n3cnc4c(N)ncnc43)[C@H](O)[C@@H]2O)[C@@H](O)[C@H]1O`, the affinity in [5], expressed as Ki, was 45 µM.
Same read-out and setting: in the case of `Nc1ncnc2c1nc(Br)n2[C@@H]1O[C@H](CSSC[C@H]2O[C@@H](n3c(Br)nc4c(N)ncnc43)[C@H](O)[C@@H]2O)[C@@H](O)[C@H]1O` it was 6 µM.
On to `Oc1cc(O)c2c(c1)O[C@@H](c1cc(O)c(O)c(O)c1)[C@H](O)C2` [(-)-GALLOCATECHIN], for which the 50% inhibitory concentration (IC50) (usually the point on the concentration scale where inhibition reaches its midpoint) in assay [6] was above 100 µM.
On the same count and under the same terms, in the case of `Oc1cc(O)c2c(c1)O[C@H](c1cc(O)c(O)c(O)c1)[C@H](O)C2` [EPIGALLOCATECHIN] it was above 100 µM.
Turning to `O=C(O[C@@H]1Cc2c(O)cc(O)cc2O[C@@H]1c1cc(O)c(O)c(O)c1)c1cc(O)c(O)c(O)c1` [EPIGALOCATECHIN GALLATE], the Activity in assay [7] worked out at 21.1%; in assay [11] it was 21.8%; in assay [17], 12.9%. This compound had an IC50 in [8] of 0.96 µM. For the same compound, the result in [9] and in [10] was Active. In assay [12], the inhibition (commonly the change of the read-out against control, counted positive when it falls) at 50 µM is 100%. In [13], this compound yielded a Ki of 3.28 µM. In addition, the equilibrium dissociation constant (Kd) (as a rule, the concentration at which binding is half-saturated) in assay [14] is 1.78 µM. Besides, the inhibition at 30 µM in assay [15] and in assay [16] was 100% each time.
